# Sampled rows, rich in hits. Any-hit rate of the full collection: about 1.8%.
# NSD2 HMT inh: inhibitors of human histone methyltransferase NSD2. inhibition, % at 12.5 µM. AID 743445. NSD2 peptide methylation, AlphaScreen, 120 min. 0.54% of 310,000 active. O96028; in the data active means inhibition above about 50%
# MBD2 DNA inh: inhibitors of human MBD2 binding to methylated oligonucleotide; 0.31% of 370,000 active; inhibition, % at 4.4 µM; TR-FRET; Q9UBB5; in the data active means inhibition above about 13%
# TDP2 absorb: blocks human TDP2 phosphodiesterase activity. O95551. recombinant TDP2, T5PNP hydrolysis, p-nitrophenol absorbance 415 nm. inhibition, % at 12.8 µM. 0.34% of 370,000 active. AID 720702;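 active means inhibition above the mean of all tested compounds plus 3 SD, set per campaign, cut at about 25% in these data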;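 further: 0% = DMSO with enzyme and 100% = buffer with substrate but no TDP2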
#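 Test system: Human TDP2 enzyme | Reagent: 5 mM T5PNP | Compound dosing: 12.8 µM single point, 1% DMSO | Incubation: Enzyme reaction with compound for 2 h at 37 °C | Technique: p-Nitrophenol epi absorbance | Read-out: % inhibition relative to enzyme-containing and enzyme-free wells | Benchmarks: High control without enzyme, low control DMSO plus TDP2 | Replicates: Singlicate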
# UHRF1 MBD2 ctr: UHRF1 methyl-DNA binding inhibition; Q96T88; UHRF1 binding to methylated oligo, TR-FRET; inhibition, % at 4.4 µM; 0.75% of 370,000 active; AID 687016; in the data active means inhibition above about 21%;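 further: UHRF1 SRA domain binding a hemimethylated CpG hairpin DNA probe; 0% = median of test compound wells and 100% = reference inhibitor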
# LEDGF integ inh: blocks HIV-1 LEDGF/p75-dependent DNA integration; inhibition, % at 3.7 µM; 0.64% of 370,000 active; TR-FRET IN-LEDGF/p75 DNA integration, Eu/Cy5;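 active means inhibition above the screen-wide mean plus 3 SD, cut at about 13% in these data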;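 further: signal is the Cy5 over europium emission ratio at 671 and 618 nm; 0% = plate median of compound wells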
# Casp6 inh: blocks human caspase-6 cleavage activity | purified caspase-6, Z-VEID-R110 cleavage fluorescence | inhibition, % at 12.5 µM | 0.53% of 350,000 active | P55212;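 active means mean inhibition across replicates at least about 35%, with every replicate also reaching that limit, limit read from the data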;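 further: 0% = median of neutral control wells and 100% = no fluorescence left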
# Alpha artifact: AlphaScreen assay artifact in NSD2 counter-screen; 9.4% of 1,500 active; AlphaScreen artifact counterscreen, preloaded methylated H4 peptide; shares compounds with NSD2 HMT inh; AC35, µM (titrated, usually from 10 µM), for inactives: at the top dose activity change, negative = signal loss; call rule not given here
# * hit, by the source's call; x = not tested or not shown.
SMILES,NSD2 HMT inh,MBD2 DNA inh,TDP2 absorb,UHRF1 MBD2 ctr,LEDGF integ inh,Casp6 inh,Alpha artifact
CN(C)c1ccc(/C=C/C=C/c2sc3ccccc3[n+]2C)cc1,57.2*,-23.2,-3.9,-3.5,-9.7,6.1,10.4µM*
CCCCCn1c(N)c(C(=O)NCc2cccs2)c2nc3ccccc3nc21,82.8*,-2.9,-10.3,-3.2,1.0,x,4.4%
C/C=C/c1ccc(C2[C@@H]3CN(Cc4cccnc4)C[C@H]2N3)cc1 (stereo partly drawn),x,x,x,x,x,-0.2,x
O=C(O)[C@@H]1[C@@H](CO)[C@@H]2Cn3c(ccc(-c4ccccc4)c3=O)[C@H]1N2CC1CCCCC1,x,x,x,x,x,-2.5,x
CC[n+]1c(/C=C/C=C/c2ccc(N(C)C)cc2)sc2ccccc21,80.6*,-25.7,-3.4,-17.3,-24.0,-0.4,3.69µM*
CN(C)C(CNC(=O)Cc1ccc(Br)cc1)c1ccccc1 (stereo not drawn),53.1*,0.7,1.8,-1.2,-0.3,-1.2,-7.5%
COC(=O)[C@@H]1[C@@H](CO)[C@@H]2Cn3c(ccc(-c4ccccc4)c3=O)[C@H]1N2S(=O)(=O)c1ccccc1C,x,x,x,x,x,-2.1,x
C[n+]1c(-c2ccccc2)sc2ccccc21,1.6,0.3,6.1,-1.4,-1.4,2.1,x
COc1ccc(C#Cc2ccc([C@H]3[C@@H](CO)N4CCCCN(C(=O)Cc5ccncc5)C[C@@H]34)cc2)cc1,x,x,x,x,x,1.4,x
O=[N+]([O-])c1ccc(N2CCCC2)c2ccncc12,70.5*,-16.8,-5.2,-34.1,-2.9,3.4,-3.6%
O=C(NC1CN2CCC1CC2)c1cccc(Cl)c1 (stereo not drawn),-1.3,2.1,-9.5,-3.4,3.5,-22.6,x
COc1ccc(C#Cc2ccc([C@H]3[C@H](CO)N4CCCCN(C(=O)Cc5cccnc5)C[C@@H]34)cc2)cc1,x,x,x,x,x,0.2,x
CC(C)CCn1c(N)c(C(=O)OCC2CCCO2)c2nc3ccccc3nc21 (stereo not drawn),-19.6,1.1,3.9,-6.9,-0.7,x,x
COc1ccc(C(CNC(=O)CCc2ccsc2)N(C)C)cc1 (stereo not drawn),-2.9,-3.6,8.7,0.4,1.2,-6.1,x
C=C(C)c1cccc(C(C)(C)NC(=O)NC2CN3CCC2CC3)c1 (stereo not drawn),51.0*,1.6,-5.0,-4.6,-9.9,x,0.2%
CCCCCSc1cc(OC)c(CCNC)cc1OC,61.0*,2.2,-8.6,1.0,5.5,x,-17.2%
COC(=O)[C@@H]1N[C@@H]2c3ccc(C4=CCCC4)c(=O)n3C[C@@H]2[C@H]1CO,x,x,x,x,x,-0.2,x
COC(=O)[C@H]1[C@H](CO)[C@H]2Cn3c(ccc(C4=CCCCC4)c3=O)[C@@H]1N2C(=O)Cc1ccccn1,x,x,x,x,x,-2.1,x
CCCCn1c(N)c(C(=O)OCC2CCCO2)c2nc3ccccc3nc21 (stereo not drawn),82.9*,x,x,x,x,9.1,0.6%
O=C(Cc1cccnc1)N1CCCCN2[C@H](C1)[C@@H](c1ccc(C#CC3CC3)cc1)[C@@H]2CO,x,x,x,x,x,0.6,x
COC(=O)c1nc(-c2ccc3c(n2)C(=O)C(N)=C(OC)C3=O)c(N)c(-c2ccc(OC)c(OC)c2O)c1C,55.5*,-6.6,5.7,-2.0,3.7,54.4*,-1.7%
CCCCCCn1c(N)c(C(=O)NCCN2CCOCC2)c2nc3ccccc3nc21,-5.3,-4.8,-16.7,-1.6,0.0,x,x
C[C@H]1CCCC(=O)CCC/C=C/c2cc(O)cc(O)c2C(=O)O1,x,-7.8,-12.3,-1.9,3.8,-0.8,x
COc1cc(O)cc2c1C(=O)OC(C)CCCC(=O)CCC/C=C\2 (stereo not drawn),54.4*,-1.1,-6.4,4.1,-1.8,2.8,-1.5%
O=C1NC(=O)N(c2ccccc2)C(=O)/C1=C/c1ccoc1,50.7*,7.6,8.1,2.9,8.5,x,-5.9%
COC(=O)C1=Nc2ccccc2/C1=C\c1c(O)n(-c2ccc(Br)cc2)c(=O)[nH]c1=O,60.6*,-10.3,-14.8,-6.3,5.3,16.0,-0.2%
Fc1ccc(Cn2nnnc2C(c2ccc(Cl)cc2)N2CC=C(c3ccc(F)cc3)CC2)cc1 (stereo not drawn),50.8*,5.2,5.1,1.3,-1.6,-0.6,-0.7%

# Screening data as filed in PubChem BioAssay.
